Source: ChEMBL document CHEMBL1122671, “Anticonvulsant activity of some 4-aminobenzamides” (J Med Chem, 1984)
Active and inactive are the calls of the source.

Experiments:
[1] = system: Mus musculus; assay: Anticonvulsant activity against MES (maximal electroshock) induced seizure in mice at 4 hr; - = no activity observed at 600 mg/Kg; format: functional, organism-based
How it was run: (§1)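 Male Carworth Farms number-one mice received the compound ip in 30% polyethylene glycol 400. Doses were 30, 100 and 300 mg/kg, with 600 mg/kg in some cases. Maximal electroshock seizure protection was scored at 30 min and 4 h after dosing. Activity is coded by the lowest effective dose.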

[2] = system: Mus musculus; assay: Anticonvulsant activity against scMet (subcutaneous metrazole) induced seizure in mice at 30 min; - = no activity observed at 600 mg/Kg; format: functional, organism-based
[3] = system: Mus musculus; assay: Anticonvulsant activity against MES (maximal electroshock) induced seizure in mice at 30 min; - = no activity observed at 600 mg/Kg; format: functional, organism-based; how it was run: as §1
[4] = system: Mus musculus; assay: Anticonvulsant activity against scMet (subcutaneous metrazole) induced seizure in mice at 4 hr; - = no activity observed at 600 mg/Kg; format: functional, organism-based
[5] = system: Mus musculus; assay: Evaluated for toxicity by using rotarod test in mice at 4 hr; - = no activity observed at 600 mg/Kg; format: organism-based; settings: in vivo
How it was run: (§2)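 Neurotoxicity in male Carworth Farms number-one mice dosed ip in 30% PEG 400 at 30, 100, 300 and sometimes 600 mg/kg, tested 30 min or 4 h later. Mice placed on a 1-in. knurled rod rotating at 6 rpm; toxicity means failure to stay on the rod for 1 min. Scored by the lowest toxic dose; footnotes record loss of righting reflex or lethality.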

[6] = system: Mus musculus; assay: Evaluated for toxicity by using rotarod test at in mice 30 min; - = no activity observed at 600 mg/Kg; format: organism-based; settings: in vivo, 0.5 h; how it was run: as §2
[7] = system: Mus musculus; assay: Anticonvulsant activity against scMet (subcutaneous metrazole) induced seizure in mice at 4 hr; ++ indicates activity at 300 mg/kg.; format: functional, organism-based; parameters: dose 300 mg/kg
[8] = system: Mus musculus; assay: Anticonvulsant activity against MES (maximal electroshock) induced seizure in mice at 4 hr; +++ indicates activity at 100 mg/kg.; format: functional, organism-based; parameters: dose 100 mg/kg; how it was run: as §1
[9] = system: Mus musculus; assay: Anticonvulsant activity against MES (maximal electroshock) induced seizure in mice at 30 min; +++ = Activity at 100 mg/kg.; format: functional, organism-based; parameters: dose 100 mg/kg; how it was run: as §1
[10] = organism: Mus musculus; assay: Evaluation of inhibitory activity aagainst MES induced convulsions in mice.; format: functional
How it was run: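 Quantitative MES test in male Carworth Farms number-one mice. Compound in 30% polyethylene glycol 400, given ip at graded doses. Median effective dose (ED50) read by the graphical method.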

[11] = organism: Mus musculus; assay: Evaluation of inhibitory activity against scMet induced convulsions in mice; format: functional
[12] = system: Mus musculus; assay: Evaluated for toxicity by using rotarod test at in mice 30 min; +++ indicates activity at 100 mg/kg *-Loss of righting reflex at less than 600 mg/kg; format: organism-based; settings: in vivo, 0.5 h; how it was run: as §2
[13] = system: Mus musculus; assay: Evaluated for toxicity by using rotarod test in mice at 4 hr; ++ indicates activity at 300 mg/kg.; format: organism-based; parameters: dose 300 mg/kg; settings: in vivo; how it was run: as §2
[14] = organism: Mus musculus; assay: Evaluation of neurologic deficit by rotarod procedure in mice; format: functional
How it was run: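 Male Carworth Farms number-one mice were dosed ip (30% PEG 400 vehicle) and placed on a 1-in. knurled plastic rod rotating at 6 rpm. Neurotoxicity meant failure to stay on the rod for 1 min. TD50 was determined graphically.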

[15] = Protective index (PI) which is defined as the ratio of TD50 to the ED50 (MES).; format: functional
How it was run: (§3)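 Both values come from ip dosing in 30% PEG 400 to male Carworth Farms number-one mice and were derived by the graphical method.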

[16] = Protective index (PI) which is defined as the ratio of TD50 to the ED50 (ScMet).; format: functional; how it was run: as §3
[17] = system: Mus musculus; assay: Anticonvulsant activity against scMet (subcutaneous metrazole) induced seizure in mice at 30 min; - = No activity at 600 mg/kg.; format: functional, organism-based; parameters: dose 600 mg/kg
How it was run: (§4)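 Male Carworth Farms number-one mice dosed ip (30% PEG 400) at 30, 100, 300 and in some cases 600 mg/kg. Pentylenetetrazole 85 mg/kg given sc as a 0.5% solution in the posterior midline, at 30 min or 4 h. Protection means no clonic spasm of at least 5 s within 30 min. Scored by the lowest protective dose.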

[18] = system: Mus musculus; assay: Anticonvulsant activity against MES (maximal electroshock) induced seizure in mice at 4 hr; - = No activity at 600 mg/kg.; format: functional, organism-based; parameters: dose 600 mg/kg
How it was run: (§5)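 Male Carworth Farms number-one mice; compounds in 30% polyethylene glycol 400, given ip at 30, 100 and 300 mg/kg, some also at 600 mg/kg. Maximal electroshock challenge at 30 min or 4 h after dosing. Scored by the lowest dose giving protection (++++ 30, +++ 100, ++ 300, + 600 mg/kg; - none at 600).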

[19] = system: Mus musculus; assay: Anticonvulsant activity against MES (maximal electroshock) induced seizure in mice at 30 min; + = Activity at 600 mg/kg.; format: functional, organism-based; parameters: dose 600 mg/kg; how it was run: as §5
[20] = system: Mus musculus; assay: Anticonvulsant activity against scMet (subcutaneous metrazole) induced seizure in mice at 4 hr; - = No activity at 600 mg/kg.; format: functional, organism-based; parameters: dose 600 mg/kg; how it was run: as §4
[21] = system: Mus musculus; assay: Evaluated for toxicity by using rotarod test at in mice 30 min; - = No activity at 600 mg/kg.; format: organism-based; parameters: dose 600 mg/kg; settings: in vivo, 0.5 h; how it was run: as §2
[22] = system: Mus musculus; assay: Evaluated for toxicity by using rotarod test in mice at 4 hr; - = No activity at 600 mg/kg.; format: organism-based; parameters: dose 600 mg/kg; settings: in vivo; how it was run: as §2
[23] = system: Mus musculus; assay: Anticonvulsant activity against scMet (subcutaneous metrazole) induced seizure in mice at 30 min; ++ indicates activity at 600 mg/kg.; format: functional, organism-based; parameters: dose 600 mg/kg
[24] = system: Mus musculus; assay: Anticonvulsant activity against scMet (subcutaneous metrazole) induced seizure in mice at 4 hr; ++ indicates activity at 600 mg/kg.; format: functional, organism-based; parameters: dose 600 mg/kg
[25] = system: Mus musculus; assay: Anticonvulsant activity against MES (maximal electroshock) induced seizure in mice at 4 hr; ++ = Activity at 300 mg/kg.; format: functional, organism-based; parameters: dose 300 mg/kg; how it was run: as §1
[26] = system: Mus musculus; assay: Evaluated for toxicity by using rotarod test at in mice 30 min; ++ indicates activity at 300 mg/kg,*-Loss of righting reflex at less than 300 mg/kg; format: organism-based; settings: in vivo, 0.5 h; how it was run: as §2
[27] = system: Mus musculus; assay: Evaluated for toxicity by using rotarod test in mice at 4 hr; + indicates activity at 600 mg/kg.; format: organism-based; parameters: dose 600 mg/kg; settings: in vivo; how it was run: as §2
[28] = system: Mus musculus; assay: Anticonvulsant activity against scMet (subcutaneous metrazole) induced seizure in mice at 4 hr; ++ = Activity at 300 mg/kg.; format: functional, organism-based; parameters: dose 300 mg/kg
[29] = system: Mus musculus; assay: Anticonvulsant activity against MES (maximal electroshock) induced seizure in mice at 4 hr; +++ = Activity at 100 mg/kg.; format: functional, organism-based; parameters: dose 100 mg/kg; how it was run: as §1
[30] = organism: Mus musculus; assay: Evaluation of inhibitory activity against scMet induced convulsions in mice; NA = No activity.; format: functional, organism-based
[31] = system: Mus musculus; assay: Evaluated for toxicity by using rotarod test at in mice 30 min; +++ = Activity at 100 mg/kg, *-Loss of righting reflex at less than 300 mg/kg; format: organism-based; settings: in vivo, 0.5 h; how it was run: as §2
[32] = system: Mus musculus; assay: Evaluated for toxicity by using rotarod test in mice at 4 hr; ++ = Activity at 300 mg/kg.; format: organism-based; parameters: dose 300 mg/kg; settings: in vivo; how it was run: as §2

Nc1ccc(C(=O)NC(c2ccccc2)c2ccccc2)cc1
Activity [1]: Not toxic
Activity [2]: Not toxic
Activity [3]: Not toxic
Activity [4]: Not toxic
Toxicity [5]: Not toxic
Toxicity [6]: Not toxic

CN(Cc1ccccc1)C(=O)c1ccc(N)cc1
Activity [7]: Activity at 100 mg/kg
Activity [8]: Activity at 100 mg/kg
Activity [9]: Activity at 100 mg/kg
ED50 [10]: 52.6 mg/kg
ED50 [11]: 81.7 mg/kg
Toxicity [12]: activity at 100 mg/kg *-Loss of righting reflex at less than 600 mg/kg
Toxicity [13]: activity at 100 mg/kg *-Loss of righting reflex at less than 600 mg/kg
TD50 [14]: 98.1 mg/kg
PI [15]: 1.9
PI [16]: 1.2

CNC(=O)c1ccc(N)cc1
Activity [17]: Not toxic
Activity [18]: Not toxic
Activity [19]: Activity at 600 mg/kg
Activity [20]: Not toxic
Toxicity [21]: Not toxic
Toxicity [22]: Not toxic

CCCNC(=O)c1ccc(N)cc1
Activity [23]: Activity at 100 mg/kg
Activity [24]: Activity at 100 mg/kg
Activity [25]: Activity at 100 mg/kg
Activity [9]: Activity at 100 mg/kg
Toxicity [26]: activity at 300 mg/kg,*-Loss of righting reflex at less than 300 mg/kg
Toxicity [27]: activity at 300 mg/kg,*-Loss of righting reflex at less than 300 mg/kg

Nc1ccc(C(=O)NCc2ccccc2)cc1
Activity [17]: Not toxic
Activity [28]: Activity at 100 mg/kg
Activity [29]: Activity at 100 mg/kg
ED50 [30]: inactive
Toxicity [31]: Activity at 100 mg/kg, *-Loss of righting reflex at < 300 mg/kg
Toxicity [32]: Activity at 100 mg/kg, *-Loss of righting reflex at < 300 mg/kg
TD50 [14]: 83.4 mg/kg
PI [15]: 3.6
